IC50 data for one compound are collected here from BindingDB's records for doi:10.1021/ml500113s (Rti International, 2014).

The target of this assay is Sodium-dependent serotonin transporter (Rattus norvegicus, UniProt P31652). Put plainly: Inhibition of SERT-mediated serotonin uptake in rat synaptosomes. In short, it runs like this: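 Synaptosomes prepared from rat brain homogenate. Each compound was run in both the release assay and the uptake-inhibition assay to classify it as a releasing substrate or an uptake inhibitor. Dose-response curves were then completed only for the assigned activity. Values are means ± SD from N = 3 experiments, each performed in triplicate.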

As a reminder, the IC50 is the midpoint of a concentration-inhibition curve.

Sequence of Sodium-dependent serotonin transporter (P31652 whole entry): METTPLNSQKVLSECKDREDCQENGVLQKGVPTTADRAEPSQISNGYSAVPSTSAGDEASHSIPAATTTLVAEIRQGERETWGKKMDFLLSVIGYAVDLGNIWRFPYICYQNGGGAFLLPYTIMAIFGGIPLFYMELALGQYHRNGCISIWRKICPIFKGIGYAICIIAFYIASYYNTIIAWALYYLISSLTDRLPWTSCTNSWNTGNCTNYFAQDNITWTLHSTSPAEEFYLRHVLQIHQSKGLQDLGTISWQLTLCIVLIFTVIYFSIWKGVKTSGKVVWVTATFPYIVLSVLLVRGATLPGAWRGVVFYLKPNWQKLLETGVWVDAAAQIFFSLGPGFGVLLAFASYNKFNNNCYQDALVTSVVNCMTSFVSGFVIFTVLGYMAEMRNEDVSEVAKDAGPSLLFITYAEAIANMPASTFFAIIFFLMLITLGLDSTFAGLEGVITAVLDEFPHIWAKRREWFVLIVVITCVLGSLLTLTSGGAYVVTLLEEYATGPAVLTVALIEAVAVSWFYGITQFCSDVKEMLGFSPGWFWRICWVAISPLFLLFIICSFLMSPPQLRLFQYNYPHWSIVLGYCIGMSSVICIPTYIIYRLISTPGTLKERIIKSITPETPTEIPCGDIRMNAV

The compound `CC(NC1CC1)C(=O)c1cccc(Cl)c1` (stereo unspecified) [2-(N-Cyclopropylamino)-3-chloropropiophenone] displayed an IC50 of 3.18 µM.
